Key:
[1] = target: T1, Amyloid-beta precursor protein (Homo sapiens, UniProt P05067); experiment: Inhibition of amyloid beta (1 to 42 residues) (unknown origin) aggregation after 24 hrs by thioflavin T assay
In short: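 Aβ1−42 was dissolved in DMSO as a 1 mg/mL stock, then incubated at 20 μM with a range of sample concentrations for 24 h at 37 °C. Thioflavin T was added to 3 μM, and fluorescence was read 30 min later (ex 442 nm, em 485 nm). Aβ alone served as control. Run in triplicate; IC50 is the mean.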

[2] = target: T1, Amyloid-beta precursor protein; experiment: Inhibition of amyloid beta (1 to 42 residues) (unknown origin) aggregation at 100 uM after 24 hrs by thioflavin T assay
[3] = Cytotoxicity against rat PC12 cells; type: cell-based; conditions: pc-12

T1 sequence (P05067 whole entry, the tested form may be a part): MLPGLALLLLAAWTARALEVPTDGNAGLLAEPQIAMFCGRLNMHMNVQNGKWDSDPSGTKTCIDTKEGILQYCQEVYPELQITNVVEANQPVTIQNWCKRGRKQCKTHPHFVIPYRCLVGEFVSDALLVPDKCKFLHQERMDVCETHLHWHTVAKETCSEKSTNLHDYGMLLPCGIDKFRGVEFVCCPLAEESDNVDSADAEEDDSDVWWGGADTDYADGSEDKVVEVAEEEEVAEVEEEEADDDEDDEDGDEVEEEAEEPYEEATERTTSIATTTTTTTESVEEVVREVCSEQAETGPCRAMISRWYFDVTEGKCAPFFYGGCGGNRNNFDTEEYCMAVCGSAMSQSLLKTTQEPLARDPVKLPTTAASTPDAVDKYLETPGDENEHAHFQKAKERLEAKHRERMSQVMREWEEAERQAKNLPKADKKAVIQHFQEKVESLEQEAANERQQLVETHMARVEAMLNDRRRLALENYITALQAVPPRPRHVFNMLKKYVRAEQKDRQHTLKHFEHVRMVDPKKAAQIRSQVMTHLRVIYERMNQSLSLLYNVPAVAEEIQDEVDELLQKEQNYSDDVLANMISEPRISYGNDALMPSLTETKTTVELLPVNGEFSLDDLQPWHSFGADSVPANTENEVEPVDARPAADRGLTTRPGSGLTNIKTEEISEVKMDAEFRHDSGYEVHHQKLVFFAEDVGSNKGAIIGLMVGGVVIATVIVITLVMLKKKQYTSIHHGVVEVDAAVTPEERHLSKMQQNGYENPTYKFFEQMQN

SMILES | IC50 [1] | inhibition [2] | Activity [3]
CC1=CC[C@@H]2[C@@]3(C)[C@@H](O)CC(=O)OC(C)(C)[C@@H]3CC[C@@]2(C)[C@]12Cc1c(c(C)c(C)oc1=O)O2 | > 300 µM |  | 
CC(=O)O[C@H]1CC(=O)OC(C)(C)[C@@H]2CC[C@]3(C)[C@H](CC=C(C)[C@@]34C[C@]3(OC(C)=C(C)C3=O)C(=O)O4)[C@@]12C | > 300 µM |  | 
C[C@@H]1C[C@@]23C[C@H]4C(C)(C)[C@@]5(C[C@]4(CN2C1=O)NC3=O)C(=O)Nc1c5ccc2c1OC=CC(C)(C)O2 | > 300 µM |  | 
C[C@@H]1C[C@@]23C[C@H]4C(C)(C)[C@@]5(C[C@]4(CN2C1=O)N(C)C3=O)C(=O)Nc1c5ccc2c1OC=CC(C)(C)O2 | > 300 µM |  | 
C[C@@H]1C[C@@]23C[C@H]4C(C)(C)[C@@]5(C[C@]4(CN2C1=O)N(C)C3=O)C(=O)Nc1c5ccc2c1C=CC(C)(C)O2 | > 300 µM |  | 
CC1=CC[C@@H]2[C@@]3(C)C=CC(=O)OC(C)(C)[C@@H]3CC[C@@]2(C)[C@]12Cc1c(c(C)c(C)oc1=O)O2 | > 300 µM |  | 
CC1(C)C=Cc2cc(C(=O)O)ccc2O1 | > 300 µM |  | 

Compounds with a lower IC50 [1], results first:

IC50 [1] | inhibition [2] | SMILES | Activity [3]
269 µM | 30% | C[C@H]1CN2C[C@]34C[C@@]5(C(=O)Nc6c5ccc5c6OC=CC(C)(C)O5)C(C)(C)[C@@H]3C[C@@]2(C1)C(=O)N4C | 
244 µM | 30% | C[C@@H]1C[C@@]23C[C@H]4C(C)(C)[C@@]5(C[C@]4(CN2C1=O)NC3=O)C(=O)Nc1c5ccc2c1C=CC(C)(C)O2 | 
204 µM | 30% | C[C@H]1CN2C[C@]34C[C@@]5(C(=O)Nc6c5ccc5c6C=CC(C)(C)O5)C(C)(C)[C@@H]3C[C@@]2(C1)C(=O)N4C | Toxic
187 µM | 30% | CN1C(=O)[C@@]23CCC(=O)N2C[C@@]12C[C@@]1(C(=O)Nc4c1ccc1c4C=CC(C)(C)O1)C(C)(C)[C@@H]2C3 | 
71.9 µM |  | O=C(/C=C/c1ccc(O)c(O)c1)O[C@H](Cc1ccc(O)c(O)c1)C(=O)O [ROSMARINIC ACID] | 
